# Data reported in paper PMC6014630 (Tuberculosis (Edinburgh, Scotland), 2018).
# What was measured:
# [1] = tested on: human neutrophils, monocytes and lymphocytes; assay type: cell-based
# [2] = tested on: lung cell populations of TDM-challenged C57BL/6 mice; test: In vivo cellular specificity of cFLFLFK-PEG12-Cy3 in TDM-challenged mouse lung; settings: 50 µg i.v., 4 h circulation, 5 days after TDM; flow cytometry, n=3
# Method in brief: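 Female C57BL/6 mice (8 weeks, 18–20 g) received 100 µg TDM i.v. Five days later they got 50 µg Cy3-labelled test compound i.v. (n=3) or PBS (n=2). Lungs were digested 4 h later, and cells (2×10^6/mL in HBSS+) were live/dead stained 30 min on ice. They were blocked 30 min (40% mouse serum), plated at 1×10^6/well and mAb-stained. Flow cytometry acquired 100,000 live events. Gated populations were CD11b+Ly6G+, CD3+, CD11c+CD11b-, CD11b+CD11c+, CD11b+CD11c- and marker-negative. Each population's share of total Cy3 signal was pooled across mice.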
# C57BL/6 mouse lung = test: TDM-induced lung granulomatous inflammation in mice; assay type: in vivo
# Method in brief: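 TDM was given via tail vein as an oil-in-water emulsion (100 µL, 100 µg), or vehicle alone. Day-5 lungs were H&E-stained for light microscopy (histology mice 6 weeks old). Flow cytometry used five TDM-treated mice (female, 8 weeks) with live/dead staining and mAb gating: CD11b+Ly6G+ neutrophils, CD3+ lymphocytes, CD11c+CD11b- alveolar macrophages, CD11b+CD11c+ macrophages/dendritic cells, CD11b+CD11c- monocytes/immature macrophages. Values are percentages of all living cells.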
# [3] = five TDM-administered mice, day 5
Substance,Cy3 MFI on neutrophils compared with monocytes and lymphocytes [1],"Dose dependence of binding to neutrophils, monocytes and lymphocytes [1]",Targeting of lymphocytes and other (antibody-negative) cells in the lung [2],"Lung histology (H&E) (C57BL/6 mouse lung; 100 µg TDM i.v., day 5, versus vehicle emulsion)","Change in lung frequency of CD3+ lymphocytes (C57BL/6 mouse lung; 100 µg TDM i.v., day 5, flow cytometry)","Frequency increase of lung neutrophils compared to vehicle-injected mice (C57BL/6 mouse lung; 100 µg TDM i.v., day 5, flow cytometry, data not shown)",Percentage of alveolar macrophages relative to all living lung cells (C57BL/6 mouse lung; [3]),Percentage of immature macrophages/monocytes relative to all living lung cells (C57BL/6 mouse lung; [3]),Percentage of lymphocytes relative to all living lung cells (C57BL/6 mouse lung; [3]),Percentage of macrophages/dendritic cells relative to all living lung cells (C57BL/6 mouse lung; [3]),Percentage of neutrophils relative to all living lung cells (C57BL/6 mouse lung; [3])
cFLFLFK-PEG12-Cy3,significantly higher,Dose-dependent binding was observed on all cell types,not targeted,,,,,,,,
trehalose dimycolate [TDM],,,,patchy regions of granulomatous inflammation were observed,unchanged,9.1% ± 6.4%,6.3% ± 1.7%,20.1% ± 3.1%,10.7% ± 2.5%,17.7% ± 7.7%,9.2% ± 3.7%
